Bioassay records deposited in PubChem BioAssay by several laboratories.
This is a sample that favours compounds with a hit; in the whole collection about 12% have one here.
L major viab: reduces viability of Leishmania major promastigotes | resazurin fluorescence viability | inhibition, % at 10 µM | 200,000 compounds, 9% hits | AID 1063; in the data active means inhibition above about 50%;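 further: promastigotes grown with compound for 44 hours at 28 °C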
ABCG2 block: blocks JC-1 efflux by human ABCG2 transporter | inhibition, % at 6.6 µM | IgMXP3 cells, flow cytometry | 190,000 compounds, 0.1% hits;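 active means inhibition above 80%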;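 further: 0% = DMSO and 100% = nicardipine control wells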
Target sequence (Q9UNQ0 whole entry, looked up): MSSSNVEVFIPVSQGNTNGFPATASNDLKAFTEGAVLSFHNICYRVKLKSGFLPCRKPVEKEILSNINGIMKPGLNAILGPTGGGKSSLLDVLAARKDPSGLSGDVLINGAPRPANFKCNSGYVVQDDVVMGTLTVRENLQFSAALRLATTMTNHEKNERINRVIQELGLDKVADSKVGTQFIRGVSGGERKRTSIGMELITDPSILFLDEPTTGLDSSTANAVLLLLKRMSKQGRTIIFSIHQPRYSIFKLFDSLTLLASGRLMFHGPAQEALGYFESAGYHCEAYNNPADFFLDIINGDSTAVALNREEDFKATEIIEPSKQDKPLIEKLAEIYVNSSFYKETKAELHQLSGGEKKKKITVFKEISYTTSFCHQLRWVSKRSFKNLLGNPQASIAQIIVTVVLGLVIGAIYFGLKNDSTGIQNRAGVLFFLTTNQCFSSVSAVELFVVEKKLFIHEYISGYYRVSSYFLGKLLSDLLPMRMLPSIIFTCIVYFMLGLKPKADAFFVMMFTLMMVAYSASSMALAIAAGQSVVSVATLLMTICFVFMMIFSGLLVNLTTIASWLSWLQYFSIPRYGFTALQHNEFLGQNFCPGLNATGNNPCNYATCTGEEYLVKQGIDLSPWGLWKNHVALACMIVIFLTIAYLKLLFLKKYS
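System: two drug-resistant human cell lines, ABCG2 and ABCB1; controls: nicardipine high and DMSO low controls; times: 10 min exposure at 25 °C with rotation, no wash; detection: flow cytometry of retained JC-1 fluorescence; read-out basis: percent efflux inhibition, scaled nicardipine 100% to DMSO 0%; doses: one concentration, 6.6 µM final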
WT yeast gro inh: growth inhibition of WT yeast, mitochondrial fusion screen | mitochondrial fusion phenotypic screen, WT strain | inhibition, % at 10 µM | 190,000 compounds, 2.1% hits | AID 1362; in the data active means inhibition above about 58%; tested in S. cerevisiae
ABCB1 block: blocks JC-1 efflux by human ABCB1 transporter. P08183. CCRF-Adr cells, flow cytometry. inhibition, % at 6.6 µM. 190,000 compounds, 0.067% hits; in the data active means inhibition above about 40%;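 further: 0% = vehicle and 100% = reference inhibitor; higher value means more JC-1 retained so stronger ABCB1 efflux block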
RAM network inh: blocks the yeast RAM network; 190,000 compounds, 1.8% hits; S. cerevisiae dse1pr::URA3 reporter, 5-FOA growth OD615, 2 d; analog-sensitive cbk1-as2 kinase mutant strain; inhibition, % at 50 µM;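 active means inhibition above a set limit, 3 SD over mean compound inhibition, cut at about 8.4% in these data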;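 further: 0% = DMSO-only wells with no growth and 100% = 10 µM 1-NA-PP1 full growth; inhibition rescues growth on 5-FOA so higher OD means more RAM inhibition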
* = called active by the depositor; x = not tested or not shown.

SMILES | L major viab | ABCG2 block | WT yeast gro inh | ABCB1 block | RAM network inh
Cn1c(-c2ccc(F)cc2)cnc1NCc1cc2c(cc1[N+](=O)[O-])OCO2 | 99* | 12 | -1 | x | 1
CCOc1ccc(NC(=O)c2ccc(NC(=O)CSc3nc4ccccc4c(=O)[nH]3)cc2)cc1 | -5 | -10 | -13 | -1 | 5
COc1ccc(C2C(C(=O)c3ccccc3)=C(C)Nc3nc4ccccc4n32)c(OC)c1 (configuration not stated) | 87* | 1 | 25 | 1 | 4
Cc1cccc(N2CCN(CC(O)COCc3cccs3)CC2)c1C (configuration not stated) | 8 | 6 | 12 | 2 | 0
COCCN(CC(=O)NCC1CCCO1)C(=O)CCC(=O)Nc1ccccn1 (configuration not stated) | -6 | 0 | 4 | 0 | 1
CC(C)(CO)N=C1NS(=O)(=O)c2cc([N+](=O)[O-])ccc21 | -4 | 0 | -15 | 0 | 2
Cc1sc(NC(=S)NC(=O)C2CCCCC2)c(C(N)=O)c1C | 63* | -7 | -6 | -2 | 6
Cc1cc(Cl)c(S(=O)(=O)N2CCCCCC2)cc1OCC(N)=O | 67* | 5 | 36 | 1 | 0
Cc1ccnc(NC(=O)Cc2ccc([N+](=O)[O-])cc2)c1 | -6 | 3 | 1 | 1 | 3
O=c1cc(N2CCCCC2)c(-c2ccccc2)nn1Cc1ccc(Cl)cc1Cl | 15 | 1 | 73* | 0 | 8
COc1ccccc1NS(=O)(=O)c1cccc(NC(=O)c2nc3nc(C)cc(C)n3n2)c1 | 72* | 3 | 4 | 0 | 2
COc1ccc(N2CCC(CNC(=S)Nc3cccc(OC)c3)C2)cc1 (configuration not stated) | 60* | 28 | 19 | 1 | 4
Cc1cccc(NC(=O)c2cn(-c3ccccc3)nc2-c2ccccc2)c1 | 8 | -2 | -9 | 0 | 2
CCN(CC)CCNC(=O)CSc1c2c(nc3cc(Cl)ccc13)CCCC2 | 101* | 2 | -8 | 2 | 0
Cc1cc(OCc2cccc(Cl)c2)c(C)cc1CN1CCOCC1 | 81* | 1 | 70* | 1 | 0
CCN1C(=O)/C(=C\c2ccncc2)SC1=Nc1ccc(C)c(C)c1 | 52* | 31 | 32 | 6 | 0
O=C(CSCc1cnn(-c2ccccc2)c1-n1cccc1)N1CCN(Cc2ccccc2)CC1 | 97* | -3 | 63* | -1 | 1
OC(COCc1ccc2c(c1)OCO2)CN1CCC(Cc2ccccc2)CC1 (configuration not stated) | 87* | 2 | 44 | 1 | 0
COc1cc(OC)cc(C(=O)N2CCN(Cc3ccccc3Br)CC2)c1 | -8 | 2 | 9 | 1 | 1
O=C(Nc1ccc(Cl)cn1)C1C(c2ccccc2)C1(Cl)Cl (configuration not stated) | 25 | 13 | 71* | -1 | -1
CSc1nc(-c2ccccc2)cn1-c1ccc(NC(C)=O)cc1 | 1 | 2 | 18 | 0 | 0
O=C(Nc1ncc2c(n1)-c1ccccc1OC2)c1cccc([N+](=O)[O-])c1 | 7 | 8 | 17 | 0 | 8.6*
CCCCCCCCCC(=O)NNC(=O)c1c(O)c2ccccc2n(CC)c1=O | -11 | 0 | 0 | 0 | 10*
O=C(/C=C/c1cccc(Cl)c1)N1CCC(Cc2ccccc2)CC1 | 50* | 2 | 65* | 0 | 8
O=C(N/N=C\c1cc([N+](=O)[O-])ccc1N1CCOCC1)c1ccccn1 | 3 | 7 | -3 | 2 | 1
SMILES | L major viab | ABCG2 block | WT yeast gro inh | ABCB1 block | RAM network inh
CCCn1ncc(CN2CCC(CO)(CC3CCCCO3)CC2)c1C (configuration not stated) | -5 | 0 | -7 | 0 | 0
CCn1c(SCC(=O)NC2CCCCC2)nnc1-c1cc2cccc(OC)c2o1 | 3 | 4 | 3 | 1 | 1
CC1CCC2(CC1)NC(=S)N(c1ccccc1)N2 (configuration not stated) | 79* | 0 | 19 | 0 | 1
Cc1ccc(/C=C2\SC(=S)N(C3CCS(=O)(=O)C3)C2=O)cc1 (configuration not stated) | 42 | 0 | 1 | 0 | 4
Cc1cc(N2C(=O)C3C4CC(c5ccccc5)C(C4)C3C2=O)no1 (configuration not stated) | -7 | 0 | -6 | 1 | 1
CC(C)(C)NCCOCCOc1ccc(Cl)cc1C(C)(C)C | 91* | 2 | 43 | 1 | 1
COc1cc2c(cc1OC)CN(CC(=O)Nc1ccc(Cl)c(S(=O)(=O)N(C)C)c1)CC2 | 7 | 2 | -1 | 1 | 1
O=C(NCc1ccc2c(c1)OCO2)C1CCN(c2ccc(S(=O)(=O)N3CCCC3)cc2)CC1 | 97* | 0 | -3 | 0 | 3
CC(NC(=O)C(=O)NN=C1CCCC1)c1ccccc1 (configuration not stated) | -6 | 4 | 16 | 1 | 1
CSc1nc(Cc2ccccc2)cc(=O)[nH]1 | -3 | -1 | 0 | 0 | 3
CC(=O)c1c(C)oc2ccc(NS(=O)(=O)c3cccs3)cc12 | -2 | 4 | -16 | 2 | 2
CCOC(=O)c1c(C2CC2)csc1NC(=O)COC(=O)c1cc(OC)c(OC)cc1[N+](=O)[O-] | 91* | 41 | 2 | 2 | 4
CCCc1ncc(C(O)c2ccccc2OC)n1C (configuration not stated) | 1 | 0 | -3 | 0 | 2
O=C(c1ccccc1)N1CCN(CC2CC=CCC2)CC1 (configuration not stated) | 70* | 1 | -10 | 0 | 3
O=C(NCc1cccnc1)c1ccc(Cn2c(=S)[nH]c3ccc(Br)cc3c2=O)cc1 | 1 | -1 | 4 | 0 | 2
O=S(=O)(Nc1ccc2c(c1)nc1n2CCN(Cc2ccccc2)C1)c1ccc(F)cc1 | 100* | 36 | 3 | 1 | -1
COc1cc(-c2nc3ccccn3c2/N=C/c2cc(OC)c(O)cc2Cl)ccc1O | 11 | 4 | 18 | 8 | 0
COCCNC(=O)c1onc(CCl)c1C(=O)OC | 92* | 0 | 48 | 0 | 2
O=C1N(Cc2cccc(Cl)c2)C[C@@H]2C[C@@H](c3cccc4cccnc34)N3CCC[C@@]123 | 39 | -2 | 15 | 0 | 0
Cc1ccc(-c2nnn(C/C(N)=N/O)n2)cc1 | 1 | 3 | -6 | 0 | 0
O=C(NC1CCS(=O)(=O)C1)c1ccc(-c2ccc(Br)cc2)o1 (configuration not stated) | 18 | 0 | 82* | 0 | 4
CC(C)NC(=O)COC(=O)c1ccccc1C(=O)c1ccccc1 | 0 | 1 | -6 | 0 | 4
O=C(Oc1ccc(-n2cnnn2)cc1)c1ccccc1 | -4 | 3 | -6 | 1 | 0
O=S(=O)(c1ccc(NC(=S)N/N=C/c2ccc(Oc3ccccc3)cc2)cc1)N1CCOCC1 | -10 | 1 | 3 | 0 | 2
